Measurements published in BindingDB's records for doi:10.1021/jm020334u (Roche Discovery Welwyn, 2003).

Target: Polymerase acidic protein (Influenza A virus (strain A/Puerto Rico/8/1934 H1N1), UniProt P03433)
Assay: Inhibitory concentration against cap-dependent endonuclease activity of influenza virus RNP
Summary of the method: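 Gel-based cap-dependent endonuclease assay. 1 nM influenza RNP was incubated with 0.1 nM cap-labeled 20-mer G20 RNA in 50 mM Tris-HCl pH 8 with 1 mM MgCl₂, 20 mM KCl, 1 U/μL RNase inhibitor and 0.3% Triton X-100, for 5 min at 31 °C. Cleavage products were resolved on polyacrylamide gels and quantified by phosphorimager. IC50 came from dose–response curves.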

Row | SMILES | IC50 [µM]
1 | COCOn1c(=O)c(=CC(C)C)[nH]c(=CC(C)C)c1=O [(3Z)-5-isobutyl-1-(methoxymethoxy)-3-(2-methylpropylidene)pyrazine-2,6(1H,3H)-dione] | > 355
2 | CC(C)C=c1[nH]c(=Cc2ccc(F)cc2)c(=O)[nH]c1=O [3-(4-fluorobenzylidene)-5-isobutylpyrazine-2,6(1H,3H)-dione] | > 365
